In ChEMBL document CHEMBL4229515, “A novel synthesis of 2-arylbenzimidazoles in molecular sieves-MeOH system and their antitubercular activity” (Bioorg Med Chem, 2018):

Legend:
Format in all cases: organism-based
Settings in all cases: in vivo, 168 h
Mus musculus [1] = test: Acute toxicity in Swiss albino mouse assessed as effect on albumin levels at 5 mg/kg, po after 7 days (reference value: 3.53 +/- 0.35 mg/dL)
Mus musculus [2] = test: Acute toxicity in Swiss albino mouse assessed as effect on tissue protein levels at 5 mg/kg, po after 7 days (reference value: 0.06 +/- 0.004 mg/mL)
Mus musculus [3] = test: Acute toxicity in Swiss albino mouse assessed as effect on relative liver weight at 1000 mg/kg, po after 7 days
How it was run: (§1)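 Single acute oral dose of 5, 50, 300 or 1000 mg/kg body weight, with an untreated control group; n=6 mice per group. Animals observed for 7 days for morbidity, mortality, behaviour and body weight. At the end, blood and serum were analysed, and organs were examined grossly with absolute and relative weights. Data are mean±SE; P<0.05 was taken as significant versus control and the lower-dose groups.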

Mus musculus [4] = test: Acute toxicity in Swiss albino mouse assessed as effect on relative heart weight at 5 to 1000 mg/kg, po after 7 days; how it was run: as §1
Mus musculus [5] = test: Acute toxicity in Swiss albino mouse assessed as effect on relative lung weight at 5 to 1000 mg/kg, po after 7 days; how it was run: as §1

COc1ccc2c(c1)nc(-c1ccccc1OC)n2Cc1ccccc1OC
Activity (Mus musculus [1]): 3.81 mg/dL | Activity (Mus musculus [2]): 0.06 mg/mL | Activity (Mus musculus [3]): Toxic | Activity (Mus musculus [4]): Non-Toxic | Activity (Mus musculus [5]): Non-Toxic
